Assay outcomes from PubChem BioAssay.
Rows were chosen to be rich in hits. Some 12% of all compounds tested hit in one or more screens of this group.
WT yeast gro inh: growth inhibition of WT yeast, mitochondrial fusion screen. mitochondrial fusion phenotypic screen, WT strain. inhibition, % at 10 µM. 2.1% of 190,000 active. AID 1362; in the data active = inhibition above about 58%; tested in S. cerevisiae
Diaph act CS: activates diaphorase or chemically reduces, flagging diaphorase assay artifacts. 0.005% of 190,000 active. AID 1229. Diaphorase/resazurin coupled assay, resorufin fluorescence, 16 min; stronger effect = higher value; 1 = vehicle wells, 0 = NADH-free wells. activation factor at 20 µM;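 active = diaphorase activity raised at least twofold by the compound at 20 µM; inactive = activation factor below 2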
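Material: bacterial diaphorase enzyme (C. kluyveri); amount: enzyme 0.07 U/mL final; reagent: NADH substrate 0.114 mM plus resazurin dye 0.1 mM, final; doses: single compound dose of 20 µM, 1% DMSO final; timing: 16 min enzyme reaction, ambient temperature; measured by: fluorescence of resorufin, 544 nm excitation, 590 nm emission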
L major viab: reduces viability of Leishmania major promastigotes; resazurin fluorescence viability; inhibition, % at 10 µM; 9% of 200,000 active; AID 1063; in the data active = inhibition above about 50%;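 note: promastigotes grown with compound for 44 hours at 28 °C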
Diaph inh CS: diaphorase inhibition or chemical oxidation counter-screen; diaphorase resazurin-to-resorufin fluorescence, NADH, 16 min; bacterial (C. kluyveri) enzyme, not human; 0.69% of 190,000 active; AID 1217; inhibition, % at 20 µM;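 active = primary screen inhibition at 20 µM above a set limit, cut at about 50% in these data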
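Test system: bacterial diaphorase enzyme (C. kluyveri); Quantity: 0.14 U/mL diaphorase, enzyme working solution; Times: reaction incubation of 16 min at room temperature; Measured by: fluorescence of resorufin formed from resazurin, Ex 544/Em 590 nm; Benchmarks: positive control minus NADH, DMSO neutral control.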
Cl transport mod: modulates chloride dependent transport by human KCC2; Q9H2X9; KCC2 cells, thallium flux FluoZin-2 fluorescence; B-score of Tl+ flux slope (higher = more flux/activation; lower = inhibition) at 10 µM; 2.2% of 190,000 active;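 active = thallium flux slope and its plate-corrected score both differing from the plate sample mean at a set confidence after two filtering rounds, in either direction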;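 note: slope of fluorescence scaled to starting intensity during 10 to 20 s after thallium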
ROMK primary: modulates human ROMK potassium channel activity | P48048 | AID 1918 | 2% of 130,000 active | Tet-inducible ROMK, thallium flux fluorescence; actives lie on both sides | B-score at 10 µM;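 active = signal ratio slope over the read window, or its plate-corrected B-score, at least 3 SD from the plate mean, either direction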;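 note: B-score of the F/F0 ratio slope over 7 to 12 s after thallium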
Target sequence (P48048 whole entry, looked up): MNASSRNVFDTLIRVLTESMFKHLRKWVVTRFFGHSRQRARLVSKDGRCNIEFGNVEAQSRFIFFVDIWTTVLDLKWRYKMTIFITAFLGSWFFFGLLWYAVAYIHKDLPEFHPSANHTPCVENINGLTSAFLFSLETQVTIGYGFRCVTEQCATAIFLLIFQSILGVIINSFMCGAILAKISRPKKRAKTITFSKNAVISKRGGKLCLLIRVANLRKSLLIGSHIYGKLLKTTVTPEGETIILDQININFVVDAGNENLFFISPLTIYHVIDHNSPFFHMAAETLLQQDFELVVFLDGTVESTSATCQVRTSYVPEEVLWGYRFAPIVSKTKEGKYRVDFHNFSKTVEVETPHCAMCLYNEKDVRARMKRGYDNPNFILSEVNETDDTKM
KCC2 secondary: KCC2 (human) modulation, secondary assay; 15% of 3,700 active; HEK293-KCC2, thallium flux, FluoZin2 fluorescence; stronger effect = higher value; shares compounds with Cl transport mod; normalised thallium flux (F/F0 slope) at 10 µM;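 active = thallium flux slope above the same plate's solvent-only control mean plus 3 SD; inconclusive = the two replicate wells disagree; inactive = no significant difference from solvent-only control wells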
KCC2 bumet counter: thallium flux despite bumetanide block in KCC2 cells, secondary assay 3; AID 1714; normalized thallium flux at 10 µM; HEK293-KCC2 + bumetanide/ouabain, thallium flux FluoZin2; stronger effect = higher value; 49% of 3,700 active; shares compounds with Cl transport mod;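 active = thallium entry rate above the same plate's blocked-transporter control wells by more than 3 SD; inconclusive = the two repeat wells disagree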;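 note: raw slope of fluorescence over initial fluorescence between 10 and 20 s after thallium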
KCC2 sec2: KCC2 (human) modulation, second secondary assay. 23% of 3,700 active. normalized thallium flux at 10 µM. shares compounds with Cl transport mod. HEK293-KCC2, thallium flux FluoZin2 fluorescence; actives lie on both sides; F/F0 rise rate, 10–20 s post-thallium;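 active = thallium flux slope more than 3 SD above or below the plate's solvent-only control mean, mostly below; inconclusive = the two repeat wells disagreed; inactive = no significant shift from solvent-only controls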
HEK293 Tl flux: acts in parental HEK cells, KCC2 counter-screen; shares compounds with Cl transport mod; HEK293 parental cells, thallium flux FluoZin2, ouabain; baseline-ratio fluorescence slope, 10–20 s after thallium; thallium flux rate (normalised fluorescence) at 10 µM; 46% of 3,700 active;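 active = thallium flux rate significantly above the same plate's solvent-only control wells, beyond their mean plus 3 SD; inconclusive = the two replicate wells gave conflicting results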
KCC2 retest ouab: KCC2 (human) modulation, ouabain retest. shares compounds with Cl transport mod. HEK293-KCC2, thallium flux FluoZin2 fluorescence; bidirectional: low = inhibitor, high = activator. raw Tl+ flux slope (below DMSO = inhibition, above = activation) at 10 µM. 48% of 3,700 active;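 active = thallium flux slope beyond 3 SD from same-plate DMSO control mean in most replicates, usually higher, sometimes lower; inconclusive = repeat tests gave conflicting results; inactive = no significant difference from controls in most replicates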;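 note: slope of initial-normalized fluorescence between seconds 10 and 20 after thallium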
HEK293 Tl flux2: parental HEK flux effect, counter-screen 2. shares compounds with Cl transport mod. 33% of 3,700 active. AID 1718. thallium flux slope at 10 µM. HEK293 parental, thallium flux FluoZin-2 fluorescence slope;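 active = thallium flux slope above the same plate's solvent-control mean plus 3 SD in both duplicate wells; inconclusive = duplicate wells that disagreed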;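 note: run without ouabain in cells lacking the KCC2 cotransporter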
Large screens that a line does not name were inactive (follow-up assays come after a bar, where shown).

CCOC(=O)c1c(C)[nH]c(C(=O)CSc2nnc(-c3cccs3)n2Cc2ccccc2)c1C	none (no result: ROMK primary)
O=C(c1nn2c(C(F)(F)F)cc(-c3ccco3)nc2c1Br)N1CCCc2ccccc21	none (no result: Cl transport mod) | KCC2 secondary inconclusive | KCC2 bumet counter inactive | KCC2 sec2 0.025 | HEK293 Tl flux inactive | KCC2 retest ouab inconclusive | HEK293 Tl flux2 inactive
COC(=O)[C@@H](NC(=O)O[C@@H]1C(=O)c2ccc(OC)cc2O[C@H]1c1cccc(C(F)(F)F)c1)C(C)C	Cl transport mod 5.6 | KCC2 secondary inactive | KCC2 bumet counter 0.011 | KCC2 sec2 inactive | HEK293 Tl flux 0.015 | KCC2 retest ouab inconclusive | HEK293 Tl flux2 0.013
CCn1c(C)nc2cc(C(=O)N/N=C(\C)c3ccc(OC)cc3O)ccc21	none
CNC(=S)N=Nc1c(O)[nH]c2ccccc12	Cl transport mod 4.1 | KCC2 secondary inactive | KCC2 bumet counter 0.021 | KCC2 sec2 inactive | HEK293 Tl flux 0.011 | KCC2 retest ouab inactive | HEK293 Tl flux2 0.012
CCC(=O)NC(NC(=S)Nc1cccc2cccnc12)C(Cl)(Cl)Cl (centres undefined)	none
CC1CCCN(C(=O)c2ccc3c(=O)n(C4CCCC4)c(=S)[nH]c3c2)C1 (centres undefined)	Cl transport mod 15.5 | KCC2 secondary inactive | KCC2 bumet counter 0.0248 | KCC2 sec2 inconclusive | HEK293 Tl flux 0.0224 | KCC2 retest ouab inconclusive | HEK293 Tl flux2 inactive
Cc1ccc([N+](=O)[O-])c(-c2n[nH]c(=S)n2-c2cccc(Cl)c2)c1	Cl transport mod 7.1 (no result: WT yeast gro inh, Diaph act CS, L major viab, Diaph inh CS, ROMK primary) | KCC2 secondary 0.014 | KCC2 bumet counter 0.032 | KCC2 sec2 inactive | HEK293 Tl flux 0.012 | KCC2 retest ouab inconclusive | HEK293 Tl flux2 0.012
COc1cccc([C@@H]2Oc3ccc(OC)cc3C(=O)[C@H]2OC(=O)NCc2ccc3c(c2)OCO3)c1	Cl transport mod 42 | KCC2 secondary inactive | KCC2 bumet counter 0.058 | KCC2 sec2 0.064 | HEK293 Tl flux 0.068 | KCC2 retest ouab 0.055 | HEK293 Tl flux2 0.051
CC(=O)Nc1cccc(OCc2ccc(S(=O)(=O)Cc3ccccc3)cc2)c1	none
FC(F)(F)c1nc2ccccc2nc1N/N=C\c1ccccc1	none (no result: Cl transport mod, ROMK primary) | KCC2 secondary inactive | KCC2 bumet counter 0.0059 | KCC2 sec2 inactive | HEK293 Tl flux inactive | KCC2 retest ouab inactive | HEK293 Tl flux2 inactive
CCc1sc(NC(=O)C(C)C)nc1-c1ccccc1	none
CN1/C(=C\C=C(C#N)C#N)C(C)(C)c2ccccc21	none (no result: ROMK primary)
c1cncc(-c2nc(N3CCCCCC3)c3ccccc3n2)c1	none
Cc1ccc2oc(-c3ccc(C)c(NC(=S)NC(=O)c4cccs4)c3)nc2c1	Cl transport mod 4.6 (no result: ROMK primary) | KCC2 secondary inactive | KCC2 bumet counter 0.012 | KCC2 sec2 inactive | HEK293 Tl flux inconclusive | KCC2 retest ouab inconclusive | HEK293 Tl flux2 inactive
Cc1ccc(-c2csc3ncn(CC(=O)N4CCOCC4)c(=O)c23)cc1C	none (no result: Cl transport mod) | KCC2 secondary inactive | KCC2 bumet counter inconclusive | KCC2 sec2 inactive | HEK293 Tl flux inactive | KCC2 retest ouab inactive | HEK293 Tl flux2 inactive
O=C(NNC(=S)NC1CC2C=CC1C2)c1cccnc1 (centres undefined)	none (no result: WT yeast gro inh, Diaph act CS, L major viab, Diaph inh CS, ROMK primary)
CCOC(=O)N1CCN(C(=O)CCCCn2c(=S)[nH]c3ccsc3c2=O)CC1	none
CC(C)n1c(=S)[nH]c2cc(Cl)ccc21	Cl transport mod 28 (no result: WT yeast gro inh, Diaph act CS, L major viab, Diaph inh CS) | KCC2 secondary 0.016 | KCC2 bumet counter 0.09 | KCC2 sec2 inactive | HEK293 Tl flux 0.03 | KCC2 retest ouab 0.039 | HEK293 Tl flux2 0.015
CC1CC(=O)Nc2cc([N+](=O)[O-])ccc2N1 (centres undefined)	none (no result: WT yeast gro inh, Diaph act CS, L major viab, Diaph inh CS, ROMK primary)
CCc1ccc(-c2nc(CS(=O)CC(=O)NCc3cccnc3)c(C)o2)cc1 (centres undefined)	Cl transport mod 4.4 (no result: ROMK primary) | KCC2 secondary inactive | KCC2 bumet counter inactive | KCC2 sec2 inconclusive | HEK293 Tl flux inactive | KCC2 retest ouab inconclusive | HEK293 Tl flux2 inactive
COc1ccc(S(=O)(=O)N(C)C)cc1NC(=O)COC(=O)c1nn(C)c(=O)c2ccccc12	none
COC(=O)c1ccc2nc(Nc3nc4c(F)cc(F)cc4s3)sc2c1	L major viab 51.5, Cl transport mod 9.22 | KCC2 secondary inactive | KCC2 bumet counter 0.0191 | KCC2 sec2 0.0407 | HEK293 Tl flux 0.0159 | KCC2 retest ouab 0.0282 | HEK293 Tl flux2 0.0214
O=c1[nH]cc(N(CCO)CCO)c(=O)[nH]1	none (no result: WT yeast gro inh, Diaph act CS, L major viab, Diaph inh CS)
COc1ccc(S(=O)(=O)Nc2ccccc2C(=O)NCc2ccco2)cc1Br	Cl transport mod -4.1 (no result: ROMK primary) | KCC2 secondary inconclusive | KCC2 bumet counter inactive | KCC2 sec2 0.023 | HEK293 Tl flux 0.0049 | KCC2 retest ouab 0.012 | HEK293 Tl flux2 0.0083
CC(C)Cc1c2c([nH]c(=S)c1C#N)CCCC2	Cl transport mod 27 | KCC2 secondary 0.019 | KCC2 bumet counter 0.068 | KCC2 sec2 inactive | HEK293 Tl flux 0.034 | KCC2 retest ouab 0.058 | HEK293 Tl flux2 0.014
COc1ccc(N2CCN(C(=O)C3CC(O)CN3S(=O)(=O)c3ccc([N+](=O)[O-])cc3)CC2)cc1 (centres undefined)	none
COC(=O)c1cc(NC(=O)c2cccc(C(F)(F)F)c2)c(=O)oc1C	none
CCOc1ccc(N2CC(C(=O)Nc3c(C)n(C)n(-c4ccccc4)c3=O)CC2=O)cc1 (centres undefined)	Cl transport mod -5 | KCC2 secondary inactive | KCC2 bumet counter inactive | KCC2 sec2 inactive | HEK293 Tl flux inactive | KCC2 retest ouab inactive | HEK293 Tl flux2 inactive
CC1OC(O[C@H]2CC[C@]3(C)C4C=C[C@]56OC[C@@]7(CC[C@@H](C)[C@H](C)C75)[C@H](O)C[C@@]6(C)[C@]4(C)CC[C@H]3C2(C)C)C(OC2OC(CO)C(O)C(O)C2OC2OCC(O)C(O)C2O)C(O)C1O (some centres undefined)	Cl transport mod 39.5 (no result: WT yeast gro inh, Diaph act CS, L major viab, Diaph inh CS, ROMK primary) | KCC2 secondary 0.0129 | KCC2 bumet counter 0.0464 | KCC2 sec2 inactive | HEK293 Tl flux inactive | KCC2 retest ouab inconclusive | HEK293 Tl flux2 inactive
